23 compounds from ChEMBL document CHEMBL1139526, “Synthesis, antiviral activity, and mechanism of drug resistance of D- and L-2',3'-didehydro-2',3'-dideoxy-2'-fluorocarbocyclic nucleosides” (J Med Chem, 2005) can be followed below.

Some results are limits rather than exact numbers.

Experiment [1] relates to PBMC. In words: Inhibitory concentration was determined against PHA stimulated human peripheral blood mononuclear cells. The class given is functional, cell-based. Summed up: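 Uninfected PHA-stimulated PBM cells from healthy HIV/HBV-seronegative donors were isolated by Ficoll-Hypaque and seeded at 5 × 10⁴ cells/well. Cells were incubated 5 days at 37 °C with 10-fold serial dilutions. Read-out was MTT reduction at 570 nm after overnight dye and solubilization. IC50 was taken by median-effect analysis.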

The next experiment deals with Vero. In words: Inhibitory concentration against uninfected Vero cells. The class given is functional, cell-based. The settings on record: Chlorocebus sabaeus. Summed up:
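Uninfected Vero cells in log phase, 5 × 10³ cells/well, were exposed to 10-fold serial drug dilutions for 3 days at 37 °C. Viability was read by MTT overnight, solubilized, at 570 nm. IC50 came from the median effect method.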

The test system of experiment [2] is PBMC. In words: Effective concentration to inhibit HIV-1 activity in human peripheral blood mononuclear cells. The class given is functional, cell-based. The method, boiled down: (§1)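 HIV-1 LAI was the reference virus. Human PBM cells were infected in bulk for 1 h at 100 TCID50/1 × 10⁷ cells (flask) or 200 TCID50/6 × 10⁵ cells/well. Cells went into 10-fold serial compound dilutions in RPMI-1640 with 16% FBS, DEAE-dextran and IL-2, 5 days at 37 °C. Read-out was supernatant RT activity ([³H]TTP, poly(rA)·oligo(dT)). EC50 was taken by the median effect method.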

In another experiment the test system is CCRF-CEM. Briefly: Inhibitory concentration against CEM cell line. The class given is functional, cell-based. Particulars: Homo sapiens. Summed up:
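CEM T-lymphoblastoid cells in log phase, 2.5 × 10³ cells/well, were exposed to 10-fold serial dilutions for 4 days at 37 °C and 5% CO₂. MTT was added overnight, then solubilized, with absorbance read at 570 nm. IC50 was taken from median-effect analysis.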

Experiment [3] has as its system PBMC. In words: In vitro effective concentration against HBV in human peripheral blood mononuclear cells. The class given is functional, cell-based.
Experiment [4] relates to PBMC. Briefly: In vitro effective concentration against HIV-1 in human peripheral blood mononuclear cells. Format: functional, cell-based. Summed up: as §1
For experiment [5], the system named is PBMC. Briefly: In vitro effective concentration against Lamivudine resistant HIV-1 mutant M184V in human peripheral blood mononuclear cells. The class given is functional.
Experiment [6] relates to PBMC. In words: (§2) In vitro effective concentration against […] wild type HIV-1 in human peripheral blood mononuclear cells. The class given is functional. Summed up:
(§3)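 Molecular clones were used: wild-type HIV-1 xxBru and lamivudine-resistant HIV-1 M184Vpitt. Human PBM cells were infected in bulk for 1 h, then cultured in 10-fold serial compound dilutions with IL-2 for 5 days at 37 °C. Pelleted supernatant virus was assayed for RT activity, 2 h at 37 °C with [³H]TTP. EC50/EC90 came from median-effect analysis. Fold increase is M184V EC50 over xxBRU EC50.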

Experiment [7] has as its system PBMC. Described as §2. Format: functional, cell-based. The method, boiled down: as §3
Experiment [8] deals with PBMC.
Experiment [9] has as its system PBMC. In words: Fold increase in ratio of EC50 against HIV-1 M184V to that of EC50 against HIV-1wild type. The class given is functional, Homo sapiens. The method, boiled down:
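PHA-stimulated human PBM cells infected in bulk for 1 h with the molecular clones HIV-1 xxBru (wild type) or M184Vpitt, then added to 10-fold serial drug dilutions. Cultured 5 days at 37 °C. Supernatant virus was pelleted and its RT activity measured by [3H]TTP incorporation on poly(rA)·oligo(dT). EC50 by the median effect method; fold increase = EC50 M184V / EC50 xxBru.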

The subject of the next experiment is MT4. Briefly: In vitro effective concentration against HIV-1 in MT-4 cells. The settings on record: Homo sapiens. The class given is functional, cell-based.

Consider `OC[C@@H]1C=C(F)[C@H](n2cnc3c(O)ncnc32)C1`, for which the IC50 in the experiment with PBMC [1], in the experiment on Vero and in the experiment with CCRF-CEM was over 100 µM in each case. The EC50 with PBMC [2] is over 100 µM.

With `Nc1nc(=O)n([C@@H]2O[C@H](CO)C=C2F)cc1F`, the values for the EC50 in the experiment on PBMC [3] and in the experiment on PBMC [4] were 0.22 µM and 0.17 µM, respectively.

For `Nc1ccn([C@@H]2C[C@H](CO)C=C2F)c(=O)n1`, the IC50 with PBMC [1], with Vero and with CCRF-CEM was over 100 µM in each case. In the experiment on PBMC [2], this compound yielded an EC50 of over 100 µM.

For the compound `Nc1ccn([C@@H]2S[C@H](CO)C=C2F)c(=O)n1`, a half-maximal response with PBMC [4] (EC50) required 1.3 µM.

Take `O=c1ccn([C@@H]2C[C@H](CO)C=C2F)c(=O)[nH]1`: the IC50 with PBMC [1], in the experiment on Vero and with CCRF-CEM was over 100 µM each time. In addition, the EC50 with PBMC [2] is over 100 µM.

In the case of `Cc1cn([C@H]2C[C@@H](CO)C=C2F)c(=O)[nH]c1=O`, the IC50 in the experiment with PBMC [1], in the experiment on Vero and with CCRF-CEM was over 100 µM each time. The compound further came in with an EC50 with PBMC [2] of over 100 µM.

For `Nc1ncnc2c1ncn2[C@@H]1C[C@H](CO)C=C1F`, the IC50 with PBMC [1], with Vero and in the experiment with CCRF-CEM was over 100 µM each time. For the same compound, the EC50 in the experiment on PBMC [2] and with PBMC [4] was 72.8 µM in each case.

`Nc1ncnc2c1ncn2[C@H]1C=C(F)C(CO)O1` (single isomer, unassigned) came in with an EC50 in the experiment on PBMC [4] of 4.4 µM.

Regarding `Nc1nc(=O)n([C@H]2C=C(F)C(CO)O2)cc1F` (single isomer, unassigned), the EC50 with PBMC [4] stood at 0.82 µM.

In turn, `Nc1nc(=O)n([C@H]2C=C(F)[C@@H](CO)S2)cc1F` came in with an EC50 in the experiment with PBMC [4] of 0.15 µM.

Take `Nc1ncnc2c1ncn2[C@@H]1O[C@H](CO)C=C1F`: the EC50 in the experiment on PBMC [3] is 1.7 µM; in the experiment on PBMC [4] it was 1.5 µM.

For the compound `Nc1ncnc2c1ncn2[C@H]1C[C@@H](CO)C=C1F`, the EC90 in the experiment on PBMC [5] was over 100 µM; with PBMC [6] it was 8.34 µM. Further, the IC50 in the experiment on PBMC [1], with Vero and with CCRF-CEM was over 100 µM each time. Also, the results for the EC50 with PBMC [2], in the experiment on PBMC [7] and in the experiment with PBMC [8] were 0.77 µM, 0.77 µM and 75.3 µM, respectively. Besides, the Fold increase in the experiment on PBMC [9] came to 98.

Regarding `Cc1cn([C@@H]2C[C@H](CO)C=C2F)c(=O)[nH]c1=O`, the IC50 with PBMC [1], in the experiment on Vero and in the experiment on CCRF-CEM was over 100 µM each time. In the experiment with PBMC [2], this compound showed an EC50 of over 100 µM.

For the compound `Nc1ccn([C@@H]2O[C@H](CO)C=C2F)c(=O)n1`, the concentration for a half-maximal effect (EC50) in the experiment with PBMC [3] was 0.8 µM; with PBMC [4], 0.51 µM.

On to `Nc1ccn([C@@H]2CS[C@H](CO)O2)c(=O)n1` [LAMIVUDINE], for which the EC90 in the experiment on PBMC [6] was 0.25 µM. For the same compound, in the experiment with PBMC [7], the concentration giving a half-maximal response (EC50) amounted to 0.027 µM.

For the compound `Nc1nc(O)c2ncn([C@@H]3C[C@H](CO)C=C3F)c2n1`, the IC50 with PBMC [1], in the experiment on Vero and with CCRF-CEM was over 100 µM throughout. Besides, the concentration giving a half-maximal response (EC50) in the experiment with PBMC [2] and with PBMC [4] was 37.8 µM in each case.

With `Nc1ccn([C@H]2C[C@@H](CO)C=C2F)c(=O)n1`, the IC50 with PBMC [1], with Vero and with CCRF-CEM was over 100 µM in each case. Moreover, in the experiment on PBMC [2], the EC50 stood at 37.7 µM.

With `Cc1cn([C@H]2C[C@H](N=[N+]=[N-])[C@@H](CO)O2)c(=O)[nH]c1=O` [ZIDOVUDINE], in the experiment with PBMC [1], the IC50 was over 100 µM. In the experiment on PBMC [2], this compound showed an EC50 of 0.0018 µM.

In the case of `OC[C@H]1C=C(F)[C@@H](n2cnc3c(O)ncnc32)C1`, the IC50 in the experiment with PBMC [1] is over 100 µM; with Vero, over 100 µM; in the experiment with CCRF-CEM it was 91.3 µM. The same compound showed an EC50 with PBMC [2] of over 100 µM.

`Nc1nc2c(ncn2[C@H]2C=C[C@@H](CO)C2)c(=O)[nH]1` [CARBOVIR] registered an EC50 with PBMC [4] of 0.55 µM. In the experiment on MT4, this compound yielded an IC50 of 4.6 µM.

In turn, `Nc1ccn([C@H]2C=C(F)[C@@H](CO)S2)c(=O)n1` registered an EC50 with PBMC [4] of 0.12 µM.

On to `Nc1nc(O)c2ncn([C@H]3C[C@@H](CO)C=C3F)c2n1`, for which the IC50 with PBMC [1], in the experiment on Vero and in the experiment on CCRF-CEM was over 100 µM throughout. In the experiment on PBMC [2], this compound yielded an EC50 of over 100 µM.

As to `O=c1ccn([C@H]2C[C@@H](CO)C=C2F)c(=O)[nH]1`, the IC50 with PBMC [1], in the experiment with Vero and in the experiment with CCRF-CEM was over 100 µM each time. The EC50 in the experiment on PBMC [2] is over 100 µM.
